# JMJD2C inh: inhibitors of human GASC-1 (JMJD2C) demethylase; AID 2099; inhibition, % at 2.35 µM; 330,000 tested, 0.069% active; GST-JMJD2C(1-420) H3K9me3 demethylation, DELFIA europium;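 active = more than half of a compound's replicate wells show inhibition beyond 50%, single wells judged on their own value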;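 note: signal counts dimethyl H3K9 product captured on neutravidin plate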
# UBC9 SUMO inh: blocks human SUMOylation mediated by UBC9; P63279; 290,000 tested, 0.36% active; inhibition, % at 35 µM; HTRF SUMOylation assay, SAE1/SAE2 + UBC9, in vitro; in the data active = inhibition above about 50%, passing the limit was not always enough
# GSTO1 counter: blocks human GSTO1 in RBBP9 counter-screen. 300,000 tested, 1.1% active. inhibition, % at 5.96 µM. AID 1974. recombinant GSTO1, activity-based probe fluorescence polarization. P78417;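 active = inhibition above the campaign mean inhibition plus 3 SD, cut at about 35% in these data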
# Target sequence (P78417 whole entry, looked up): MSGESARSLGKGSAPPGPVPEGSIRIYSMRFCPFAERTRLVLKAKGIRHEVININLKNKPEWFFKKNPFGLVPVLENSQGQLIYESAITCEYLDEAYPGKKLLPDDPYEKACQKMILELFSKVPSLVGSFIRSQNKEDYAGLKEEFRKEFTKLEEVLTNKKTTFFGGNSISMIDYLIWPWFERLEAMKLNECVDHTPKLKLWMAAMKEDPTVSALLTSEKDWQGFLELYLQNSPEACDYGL
# TDP2 inh: TDP2 (human) inhibition, absorbance primary screen. AID 720702. inhibition, % at 12.8 µM. recombinant TDP2, T5PNP hydrolysis, p-nitrophenol absorbance 415 nm. 370,000 tested, 0.34% active;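 active = inhibition above the mean of all tested compounds plus 3 SD, set per campaign, cut at about 25% in these data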
# Target sequence (O95551 whole entry, looked up): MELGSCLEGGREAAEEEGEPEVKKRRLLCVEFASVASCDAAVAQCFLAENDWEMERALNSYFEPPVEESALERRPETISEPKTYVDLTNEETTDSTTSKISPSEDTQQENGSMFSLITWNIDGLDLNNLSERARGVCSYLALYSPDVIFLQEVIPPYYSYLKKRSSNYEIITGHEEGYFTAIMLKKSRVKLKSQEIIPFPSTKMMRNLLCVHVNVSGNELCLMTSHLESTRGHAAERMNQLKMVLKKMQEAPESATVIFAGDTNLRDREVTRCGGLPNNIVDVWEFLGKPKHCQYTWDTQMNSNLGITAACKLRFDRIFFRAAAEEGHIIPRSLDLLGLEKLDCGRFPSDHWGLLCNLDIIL
#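 Evaluation: % inhibition relative to enzyme-containing and enzyme-free wells. Material: recombinant human TDP2. Benchmarks: enzyme-free and DMSO wells. Timing: enzyme reaction with compound for 2 h at 37 °C. Compound dosing: 12.8 µM only. Measured by: p-Nitrophenol epi absorbance. Reagent: T5PNP substrate at 5 mM, a TopII-DNA adduct mimic. Replication: single well per compound.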
# Apaf-1 inh: inhibitors of human Apaf-1 apoptosome | 330,000 tested, 0.71% active | AID 489030 | O14727 | reconstituted apoptosome caspase-3 activity, DEVD-Rh110 fluorescence | inhibition, % at 20 µM; active = inhibition of at least 40% at 20 µM
#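 System: reconstituted apoptosome with Apaf-1, cytochrome c, caspase-9, procaspase-3, dATP; Signal: Rh110 fluorescence intensity; Schedule: 30 min compound preincubation, 50 min activation, room temperature; Reagent: cytochrome c trigger plus (Z-DEVD)2-Rh110 caspase-3 substrate.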
# PAD4 FP inh: inhibitors of human PAD4; Q9UM07; recombinant PAD4, RCA probe fluorescence polarization; inhibition, % at 6.36 µM; 330,000 tested, 0.41% active;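 active = percent inhibition above a cutoff equal to the mean of all tested compounds plus 3 SD, cut at about 15% in these data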
# Hits are given with their value; . = inactive; ? = inconclusive; / = no result shown. An excerpt weighted towards active compounds, which were near 1.6% of everything screened.
SMILES,JMJD2C inh,UBC9 SUMO inh,GSTO1 counter,TDP2 inh,Apaf-1 inh,PAD4 FP inh
Cc1ccc(-c2cc(-c3ccccc3O)nc(N/N=C/c3cccnc3)n2)cc1,/,53,.,.,.,.
COc1ccc(CCNC(=O)CSc2nnc(-c3ccco3)c(-c3ccco3)n2)cc1OC,.,.,.,/,43,.
O=C(N/N=C/c1cc(Cl)cc([N+](=O)[O-])c1O)c1ccccc1NS(=O)(=O)c1cccs1,.,100,.,.,.,.
C[C@H]1COc2cccc(N3CCCC3)c2S(=O)(=O)N1C,/,/,/,.,/,/
COc1cccc(OC(=O)N2CCOCC2)c1,.,.,.,.,.,.
CCNc1nc(-c2cc(C)n(Cc3ccco3)c2C)cs1,.,56,.,.,.,.
Nc1ccc2nc(-c3ccc(-c4nc5ccc(N)cc5[nH]4)cc3)[nH]c2c1,.,62,.,.,.,.
O=C(O)CCC1c2cc3c4cc2OC2Oc5cc6c(cc51)C(CCC(=O)O)c1cc5c7cc1OC(O6)c1cc6cc(c1)Oc1cc(cc(C(=O)O)c1)Oc1cc8cc(c1)C(Oc1cc(c(cc1C5CCC(=O)O)C3CCC(=O)O)OC(O4)c1cc(cc(c1)Oc1cc(cc(C(=O)O)c1)O8)Oc1cc(cc(C(=O)O)c1)Oc1cc(cc2c1)Oc1cc(cc(C(=O)O)c1)O6)O7 (stereo not drawn),101,/,.,/,99,.
[O-][n+]1c2c(nn1-c1ccccc1)/C(=N/O)CCC2,.,.,.,.,.,.
COc1ccc(NC(=O)c2ccccc2NC(=O)c2ccccc2)cc1,.,.,.,.,.,.
N#C/C(=C\c1ccc([N+](=O)[O-])o1)c1nc2ccccc2[nH]1,.,.,.,.,.,.
NC(=O)c1cc(N)ccc1N1CCCCC1,.,.,.,.,.,.
COc1ccc(-c2ccnc3nc(/N=C/N(C)C)nn23)cc1,.,57,.,.,.,.
N=C1/C(=C/c2cccn2Cc2ccc(Cl)cc2)C(=O)N=C2SC=CN12,.,50,.,.,.,.
Cc1ccc(/C=C2\Oc3cc(OCC(=O)NN)ccc3C2=O)o1,.,59,/,.,.,/
O=C(Cc1ccc(Cl)c(Cl)c1)Nc1ccc(S(=O)(=O)Nc2ccon2)cc1,/,/,/,.,/,/
CN1CCN(Cc2c(O)ccc3occ(C(=O)c4ccccc4)c23)CC1,?,.,.,.,.,.
C#CCOCCOCCOCCNc1nc(N2CCOCC2)nc(N2CCN(C(=O)CCCCCCCCCCNC(=O)[C@@H]([C@H](C)CC)n3cc(CCCCCN)nn3)CC2)n1,.,/,.,.,.,.
Cc1ccc2c(c1)C(CS(=O)(=O)NCc1ccccc1)NC2 (stereo not drawn),/,/,/,.,/,/
C[n+]1cccc(C2C(C#N)=C(N)Oc3c2ccc2ccccc32)c1 (stereo not drawn),.,.,37,.,.,.
C[C@@H]1[C@H](O)[C@@H](C)/C=C/C=C/C=C/C=C/C=C/C=C/C=C/[C@H](OC2O[C@H](C)[C@@H](O)[C@H](N)[C@@H]2O)C[C@@H]2O[C@](O)(C[C@@H](O)C[C@@H](O)[C@H](O)CC[C@@H](O)C[C@@H](O)CC(=O)O[C@H]1C)C[C@H](O)[C@H]2C(=O)O (stereo partly drawn),/,/,/,.,/,/
CCNC(=S)N=Nc1c(O)[nH]c2ccc([N+](=O)[O-])cc12,.,.,45,.,.,.
C[C@@H]1ON(C)[C@H]2C[C@H]3c4[nH]c5c(-c6ccc7c(c6)OCO7)cccc5c4CCN3C[C@@H]12,/,/,/,.,/,/
CC(C)N1CC=C2C(C#N)=C(N)C(C#N)(C#N)[C@H](c3ccoc3)[C@H]2C1,.,56,64,/,/,49
C#CCOCCOCCOCCNc1nc(N2CCN(C(=O)CCCCCCCCCCNC(=O)[C@H]([C@@H](C)CC)n3cc(CCCCN=C(N)N)nn3)CC2)nc(N2CCN(C(=O)CCCCCCCCCCNC(=O)[C@H](CO)n3cc(CCCCCN)nn3)CC2)n1,.,/,.,/,85,.
SMILES,JMJD2C inh,UBC9 SUMO inh,GSTO1 counter,TDP2 inh,Apaf-1 inh,PAD4 FP inh
CC(c1c[nH]c2ccccc12)c1c[nH]c2ccc(Br)cc12 (stereo not drawn),/,/,/,.,/,/
O=C(O)CCc1ccc(-c2ccc(Br)cc2)n1-c1cccc(O)c1,.,.,35,.,.,.
O=C(NC1CC2CCC1C2)C1COc2ccccc2O1 (stereo not drawn),68,.,.,.,.,.
CC(=O)c1ccc(N2CCN(S(=O)(=O)c3ccc4c(c3)CC(=O)N4)CC2)cc1,.,.,.,.,.,.
CCOc1cc(CCNC(=O)c2cc3sccc3n2CC)ccc1OC,/,/,/,.,/,/
COc1ccc(Cc2nnc(NC(=O)Cc3cccs3)s2)cc1OC,.,.,37,.,.,.
O=C(NCc1ccccc1)NC12CC3CC(CC(C3)C1)C2,.,.,35,.,.,.
O=C(NC1CCCCCC1)c1ccc(Br)o1,.,.,.,.,.,.
COc1cccc(COc2nc3c(c(=O)n(C)c(=O)n3C)n2C)c1,.,.,36,.,.,.
Cc1ccc(-n2c(C)cc(=O)cc2C)c(C)c1,.,.,.,.,.,.
CC(C)(C)c1ccc(OCCCNC2CCCC2)cc1,.,.,.,.,.,.
Cc1nc[nH]c(=O)c1Br,.,.,.,.,.,.
CC(CCc1ccccc1)NC(=O)Cc1ccccc1 (stereo not drawn),.,.,.,.,.,.
Cc1cccc(OCc2nnc(SCC(=O)Nc3ncc(C)s3)o2)c1,.,.,.,.,.,.
O=C(CSc1ncnc2sc3c(c12)CCCC3)Nc1ccc(Oc2ccccc2)cc1,/,/,/,.,/,/
Cc1nc2ccc(C(=O)N/N=C/c3cc([N+](=O)[O-])ccc3O)cc2[nH]1,58,.,.,.,.,.
N=c1n(CC(=O)c2cccc([N+](=O)[O-])c2)c2ccccc2n1Cc1ccccc1,61,.,.,.,.,.
CC(C)CCNC(=O)[C@H]1COC(O)([C@H](Cc2ccccc2)NC(=O)[C@@H](NC(=O)OCc2ccccc2)C(C)C)CN1C (stereo partly drawn),/,/,/,.,/,/
COc1cc(OC)cc(C2C(C#N)=C(N)Oc3n[nH]c(-c4cccnc4)c32)c1 (stereo not drawn),.,.,.,.,.,.
CC(C)(N[C@@H](Cc1c[nH]c2ccccc12)C(=O)NCCCc1ccccc1)C(=O)NCc1ccccc1,/,/,/,.,/,/
OC(c1ccccc1)(c1ccccc1)C1CCN(CCCNc2ccc(Cl)cc2Cl)CC1,/,/,/,.,/,/
CNc1cccccc1=S,.,.,37,.,.,.
COc1cc(/C=N/Nc2ccccc2)ccc1O,.,.,.,.,.,.
CC(=O)Oc1cc(O)c2c(=O)c(OC(C)=O)c(-c3ccc(OC(C)=O)c(OC(C)=O)c3)oc2c1,.,/,60,/,.,.
C#CCOCCOCCOCCNc1nc(N2CCN(C(=O)CCCCCCCCCCNC(=O)Cn3cc(C[C@@H](C)O)nn3)CC2)nc(N2CCN(C(=O)CCCCCCCCCCNC(=O)[C@H](CO)n3cc(CCCSC)nn3)CC2)n1,.,/,.,.,.,.
Cc1cccc(N=Cc2[nH]c3ccc(Br)c(Cl)c3c2O)c1,.,.,.,29,/,.
CCOC(=O)Cc1nnc(NC(=O)CSc2nnc3c4ccccc4n(C)c3n2)s1,.,.,35,.,.,.
CC1(c2nnnn2-c2ccc3ccccc3c2)CSCC(=O)N1C1CC1 (stereo not drawn),/,/,/,.,/,/
COc1ccc(S(=O)(=O)n2oc(=O)cc2-c2ccccc2)cc1,.,.,.,.,.,.

# Compound activity as filed in PubChem.
